For experiment [1], the target named is Histone deacetylase 1/3/5/8 (Homo sapiens, UniProt Q13547+O15379+Q9UQL6+Q9BY41). The experiment can be described thus: Inhibition of HDAC1/HDAC3/HDAC5/HDAC8 in human HeLa nuclear extract using Boc-Lys(acetyl)-AMC as substrate incubated for 5 mins prior to substrate measured after 30 mins by spectrophotometric analysis. The format is protein assay.
For experiment [2], the target named is T1, Aminopeptidase N (Sus scrofa, UniProt P15145).
T1 sequence (P15145 whole entry): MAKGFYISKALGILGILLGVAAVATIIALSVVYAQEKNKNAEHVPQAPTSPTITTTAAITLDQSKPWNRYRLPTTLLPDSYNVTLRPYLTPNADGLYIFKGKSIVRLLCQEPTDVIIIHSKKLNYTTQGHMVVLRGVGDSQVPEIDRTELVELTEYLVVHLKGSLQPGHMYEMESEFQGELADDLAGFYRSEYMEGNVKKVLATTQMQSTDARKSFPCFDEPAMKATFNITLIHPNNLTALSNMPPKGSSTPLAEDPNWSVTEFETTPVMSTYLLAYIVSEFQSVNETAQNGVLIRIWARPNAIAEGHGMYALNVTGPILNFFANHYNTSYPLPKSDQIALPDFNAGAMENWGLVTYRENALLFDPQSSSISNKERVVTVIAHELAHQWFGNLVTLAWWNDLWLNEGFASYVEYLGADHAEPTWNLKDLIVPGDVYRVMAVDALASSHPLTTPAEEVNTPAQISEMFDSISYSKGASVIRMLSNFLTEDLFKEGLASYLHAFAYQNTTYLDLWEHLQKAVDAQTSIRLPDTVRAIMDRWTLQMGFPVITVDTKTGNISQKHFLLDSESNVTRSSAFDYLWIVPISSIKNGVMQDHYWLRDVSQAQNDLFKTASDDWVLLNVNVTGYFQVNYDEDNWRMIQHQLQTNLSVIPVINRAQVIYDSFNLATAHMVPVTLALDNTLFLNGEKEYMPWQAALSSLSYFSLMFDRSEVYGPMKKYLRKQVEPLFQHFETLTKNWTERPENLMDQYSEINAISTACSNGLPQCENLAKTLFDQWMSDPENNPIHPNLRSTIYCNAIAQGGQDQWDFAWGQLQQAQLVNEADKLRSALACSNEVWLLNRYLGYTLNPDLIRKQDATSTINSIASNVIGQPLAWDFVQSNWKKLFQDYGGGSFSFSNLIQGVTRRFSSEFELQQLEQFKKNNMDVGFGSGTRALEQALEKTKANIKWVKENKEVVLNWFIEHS
Nature of the experiment: Inhibition of pig microsomal aminopeptidase N using L-leu-p-nitroanilide as substrate incubated for 5 mins prior to substrate addition measured after 30 mins by spectrophotometric analysis. The method in brief: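 Porcine kidney microsomal aminopeptidase in 50 mM PBS, pH 7.2. Compounds at various concentrations preincubated with enzyme 5 min at 37 °C, then L-leu-p-nitroanilide added and incubated 30 min at 37 °C. IC50 from triplicate experiments, mean ± SD.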

Experiment [3] addresses Aminopeptidase N (Homo sapiens, UniProt P15144). Nature of the experiment: Inhibition of aminopeptidase N in human ES2 cells using L-leu-p-nitroanilide as substrate incubated for 5 mins prior to substrate addition measured after 30 mins by spectrophotometric analysis. The format is cell-based. The method in brief:
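Whole ES-2 cell suspension in PBS (1 × 10^5 cells/well) used as enzyme source. Compounds at various concentrations preincubated 5 min at 37 °C, then L-leu-p-nitroanilide added and incubated 30 min at 37 °C. IC50 from triplicate experiments, mean ± SD.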

Experiment [4] is described as follows: Antiproliferative activity against human ES2 cells after 48 hrs by MTT assay. Format: functional, cell-based. To be noted: ES-2, 48 h. The gist of the method:
(§1)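 Cells grown in RPMI1640 with FBS at 37 °C, 5% CO2; seeded 5000/well, 4 h before adding inhibitor at varied concentrations. After 48 h, 1% MTT added for 4 h, formazan dissolved in DMSO (15 min mixing), OD read at 570 nm. IC50 from three independent experiments, mean values.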

A further experiment concerns U-937. Nature of the experiment: Antiproliferative activity against human U937 cells after 48 hrs by MTT assay. The format is functional, cell-based. To be noted: U-937, 48 h. The method in brief:
as §1

Aminopeptidase N (Homo sapiens, UniProt P15144), sequence (P15144 whole entry): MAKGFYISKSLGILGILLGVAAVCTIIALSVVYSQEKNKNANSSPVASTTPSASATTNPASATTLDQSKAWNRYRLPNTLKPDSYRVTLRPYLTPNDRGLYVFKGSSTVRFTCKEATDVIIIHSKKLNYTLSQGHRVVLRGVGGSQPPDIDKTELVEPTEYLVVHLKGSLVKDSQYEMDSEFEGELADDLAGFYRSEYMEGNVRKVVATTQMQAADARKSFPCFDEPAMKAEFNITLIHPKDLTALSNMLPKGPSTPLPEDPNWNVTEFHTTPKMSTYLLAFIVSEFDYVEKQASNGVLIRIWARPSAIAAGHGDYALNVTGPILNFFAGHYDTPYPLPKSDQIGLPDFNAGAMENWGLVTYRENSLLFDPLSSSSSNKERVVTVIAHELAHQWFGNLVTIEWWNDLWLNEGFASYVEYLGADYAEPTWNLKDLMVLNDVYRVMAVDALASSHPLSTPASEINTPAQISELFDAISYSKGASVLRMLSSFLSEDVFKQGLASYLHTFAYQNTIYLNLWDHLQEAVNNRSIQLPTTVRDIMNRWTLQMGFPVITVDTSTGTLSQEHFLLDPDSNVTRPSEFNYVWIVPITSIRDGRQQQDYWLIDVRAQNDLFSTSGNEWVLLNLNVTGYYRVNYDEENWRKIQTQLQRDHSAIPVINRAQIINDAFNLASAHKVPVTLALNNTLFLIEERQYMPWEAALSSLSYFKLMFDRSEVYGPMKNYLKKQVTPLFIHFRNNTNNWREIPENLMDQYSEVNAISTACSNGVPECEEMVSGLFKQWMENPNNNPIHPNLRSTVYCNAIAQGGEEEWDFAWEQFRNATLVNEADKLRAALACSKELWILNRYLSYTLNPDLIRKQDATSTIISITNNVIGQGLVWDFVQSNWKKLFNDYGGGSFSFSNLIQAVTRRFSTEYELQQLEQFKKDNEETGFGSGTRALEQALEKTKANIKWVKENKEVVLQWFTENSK

As for `CC(C)C[C@H](NC(=O)Nc1ccccc1)C(=O)NO`, the figures for the half-inhibitory concentration (IC50) (in experiment [1]; on Aminopeptidase N [2]) were > 100 µM and 1.15 µM, respectively.

As for `CC(C)C[C@H](NC(=O)Nc1cccc(F)c1)C(=O)NO`, the IC50 in experiment [1] was > 100 µM; against Aminopeptidase N [2], 1.9 µM.

For `CC(C)C[C@H](NC(=O)Nc1cccc(Cl)c1)C(=O)NO`, the IC50 in experiment [1] was > 100 µM; against Aminopeptidase N [2], 1.66 µM.

As to `CC(C)C[C@H](NC(=O)Nc1cccc(Br)c1)C(=O)NO`, the IC50 in experiment [1] is > 100 µM; against Aminopeptidase N [2], 0.58 µM.

In the case of `Cc1cccc(NC(=O)N[C@@H](CC(C)C)C(=O)NO)c1`, the IC50 in experiment [1] was > 100 µM; against Aminopeptidase N [2], 0.24 µM.

Regarding `COc1cccc(NC(=O)N[C@@H](CC(C)C)C(=O)NO)c1`, the IC50 in experiment [1] is > 100 µM; on Aminopeptidase N [2], 1.36 µM.

For `CC(C)C[C@H](NC(=O)Nc1cccc(C(F)(F)F)c1)C(=O)NO`, the IC50 in experiment [1] was > 100 µM; on Aminopeptidase N [2] it was 1.97 µM.

As for `CC(C)C[C@H](NC(=O)Nc1cccc(O)c1)C(=O)NO`, the IC50 was > 100 µM in experiment [1] and 1.7 µM against Aminopeptidase N [2].

With `CC(C)C[C@H](NC(=O)NCc1ccccc1F)C(=O)NO`, the results for the IC50 (in experiment [1]; at Aminopeptidase N [2]) were > 100 µM and 1.38 µM, respectively.

On to `CC(C)C[C@H](NC(=O)NCc1ccccc1Cl)C(=O)NO`, for which the IC50 in experiment [1] was > 100 µM; at Aminopeptidase N [2] it was 0.22 µM; against Aminopeptidase N [3], 0.65 µM.

`CC(C)C[C@H](NC(=O)NCc1ccccc1Br)C(=O)NO`: the IC50 is > 100 µM in experiment [1], 0.13 µM against Aminopeptidase N [2] and 0.73 µM against Aminopeptidase N [3].

For `Cc1ccccc1CNC(=O)N[C@@H](CC(C)C)C(=O)NO`, the IC50 in experiment [1] is > 100 µM; on Aminopeptidase N [2] it was 0.9 µM.

`CC(C)C[C@H](NC(=O)NCc1cccc(Cl)c1)C(=O)NO`: the IC50 in experiment [1] is > 100 µM; against Aminopeptidase N [2], 0.35 µM.

For the compound `Cc1cccc(CNC(=O)N[C@@H](CC(C)C)C(=O)NO)c1`, the IC50 in experiment [1] was > 100 µM; at Aminopeptidase N [2], 0.44 µM.

`CC(C)C[C@H](NC(=O)Nc1ccccc1F)C(=O)NO`: the IC50 in experiment [1] is > 100 µM; on Aminopeptidase N [2], 0.52 µM.

For `CC(C)C[C@H](NC(=O)Nc1ccccc1Cl)C(=O)NO`, the IC50 in experiment [1] is > 100 µM; on Aminopeptidase N [2] it was 0.093 µM; against Aminopeptidase N [3] it was 1.31 µM; in experiment [4], 615 µM; with U-937, > 1000 µM.

In the case of `CC(C)C[C@H](NC(=O)Nc1ccccc1Br)C(=O)NO`, the IC50 was > 100 µM in experiment [1]; 0.06 µM at Aminopeptidase N [2]; 0.53 µM against Aminopeptidase N [3]; 405 µM in experiment [4]; > 1000 µM in the experiment with U-937.

As to `Cc1ccccc1NC(=O)N[C@@H](CC(C)C)C(=O)NO`, the IC50 in experiment [1] is > 100 µM; against Aminopeptidase N [2], 0.18 µM; against Aminopeptidase N [3], 0.61 µM.

As to `COc1ccccc1NC(=O)N[C@@H](CC(C)C)C(=O)NO`, the IC50 is > 100 µM in experiment [1]; 0.13 µM on Aminopeptidase N [2]; 0.7 µM on Aminopeptidase N [3]; 480 µM in experiment [4]; > 1000 µM in the experiment with U-937.

As to `CC(C)C[C@H](NC(=O)Nc1ccccc1C(F)(F)F)C(=O)NO`, the values for the IC50 (in experiment [1]; on Aminopeptidase N [2]) were > 100 µM and 0.79 µM, respectively.

Take `CC(C)C[C@H](NC(=O)Nc1ccccc1O)C(=O)NO`: the half-inhibitory concentration (IC50) in experiment [1] was > 100 µM; against Aminopeptidase N [2], 11.9 µM.

In the case of `CC(C)C[C@H](NC(=O)[C@@H](O)[C@H](N)Cc1ccccc1)C(=O)O` [UBENIMEX], the IC50 in experiment [1] was > 100 µM; in experiment [4] it was 620 µM; in the experiment with U-937 it was > 1000 µM.

The values above are taken from ChEMBL document CHEMBL2331374, “Novel leucine ureido derivatives as inhibitors of aminopeptidase N (APN)” (Bioorg Med Chem, 2013).
